# Source: PubChem BioAssay (Johns Hopkins Ion Channel Center)
# KCNK3 block: human KCNK3 channel inhibition, primary screen | O14649 | CHO-KCNK3 thallium flux, FluxOR fluorescence; hits give low values | B-score at 10 µM | 0.84% of 340,000 active | AID 602410;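 active = B-score under library mean minus 4 SD, starting fluorescence ratio at most library mean plus 5 SD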;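 note: more negative B-score means stronger inhibition of thallium flux through KCNK3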
# Target sequence (O14649 whole entry, looked up): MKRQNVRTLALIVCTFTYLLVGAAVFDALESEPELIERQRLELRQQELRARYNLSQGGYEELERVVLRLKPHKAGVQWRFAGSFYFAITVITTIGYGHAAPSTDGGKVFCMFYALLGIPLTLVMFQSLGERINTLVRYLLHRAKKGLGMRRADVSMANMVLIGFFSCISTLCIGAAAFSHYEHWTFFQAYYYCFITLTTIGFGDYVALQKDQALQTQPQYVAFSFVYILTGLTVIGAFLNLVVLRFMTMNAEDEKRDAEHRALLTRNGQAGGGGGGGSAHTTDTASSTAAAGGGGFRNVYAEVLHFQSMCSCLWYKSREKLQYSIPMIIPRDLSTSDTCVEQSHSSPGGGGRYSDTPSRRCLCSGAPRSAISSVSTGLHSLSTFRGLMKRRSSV
# Kir21 block: inhibitors of mouse Kir2.1 inward-rectifier potassium channel. P35561. HEK293-Kir2.1, FluxOR thallium flux fluorescence; hits give low values. B-score at 10 µM. 0.85% of 310,000 active. AID 1672;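 active = fluorescence ratio B-score at or below minus 3 SD of library scores, with starting-brightness B-score within 2 SD, cut at about -4.2 in these data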;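 note: channel flux triggered by added potassium and thallium sulfate stimulus; B-score of peak minus minimum fluorescence over baseline after thallium stimulus; more negative B-score means stronger Kir2.1 block with less thallium influx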
# KCNQ1 block: inhibitors of human KCNQ1 potassium channel; CHO-K1 KCNQ1, FluxOR thallium flux fluorescence; hits give high values; B-score at 10 µM; 1.3% of 310,000 active; AID 2642;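 active = compounds whose thallium flux B-score, printed positive for inhibition, exceeds three library SD while starting fluorescence stays within three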;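 note: channel opened by potassium depolarization with thallium stimulus after 20 min compound exposure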
# hERG rescue: shields human hERG channel from block by proarrhythmic agents; 0.51% of 310,000 active; activation (rescue from dofetilide block), less the hit threshold, % at 10 µM; Q12809; AID 1511; CHO-hERG, FluxOR thallium flux, dofetilide IC70 present;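 active = activation above the mean of controls blocked by dofetilide plus 5 SD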;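 note: thallium influx through hERG after potassium depolarization seen as dye fluorescence rise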
# KCNK9 block: human KCNK9 channel inhibition. Q9NPC2. HEK293 KCNK9, FluxOR thallium flux fluorescence; hits give low values. AID 488922. 1.2% of 310,000 active. B-score at 10 µM;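 active = ratio B-score over 3 SD below the library mean, with starting fluorescence within 5 SD of its mean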;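 note: negative B-score means less thallium flux so channel inhibition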
# KCNQ1 pot: potentiates or activates the human KCNQ1 potassium channel | P51787 | CHO-K1 KCNQ1, thallium flux FluxOR fluorescence; hits give high values | B-score at 10 µM | 0.35% of 310,000 active;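 active = fluorescence ratio B-score, a plate-corrected score, at least three library SD, with initial intensity B-score within 5 SD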
#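 System: CHO-K1 cells stably expressing KCNQ1 / Medium: assay buffer for compound exposure, DMSO matched across wells / Reagent: thallium- and potassium-containing depolarizing buffer / Compound: one concentration, matched DMSO / Incubation: 20 min compound pretreatment at room temperature / Measured by: kinetic FluxOR fluorescence, 10 s baseline plus 110 s post-stimulus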
# KCNK9 block conf: confirmation of human KCNK9 potassium channel inhibitors; inhibition, % at 10 µM; HEK293 KCNK9 cells, FluxOR thallium flux fluorescence; 43% of 4,900 active; shares compounds with KCNK9 block;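 active = thallium signal inhibited by more than 5 SD of the compound-free buffer control wells, on both duplicate plates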
# Kir21 sel: selectivity of KCNK9 modulators against mouse Kir2.1 | shares compounds with KCNK9 block | Kir2.1 cells, FluxOR thallium flux fluorescence | inhibition, % at 10 µM | 4% of 4,900 active | AID 492993;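 active = thallium signal drop more than 5 SD beyond the mean of the no-compound control wells, seen in both duplicate plates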;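 note: signal is fluorescence rise after thallium addition divided by baseline fluorescence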
# KCNK9 uninduced: second counter-screen for KCNK9 modulators: effect in non-induced cells. shares compounds with KCNK9 block. non-induced KCNK9-HEK293, FluxOR thallium flux. inhibition, % at 10 µM. 40% of 4,900 active;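 active = thallium signal drop beyond 5 SD of the untreated control mean, on both duplicate plates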
# Numbers stand for hits; 0 = inactive; - = not tested or not shown; ! = not active in a repeat. An excerpt weighted towards active compounds, which were near 3.7% of everything screened.
SMILES,KCNK3 block,Kir21 block,KCNQ1 block,hERG rescue,KCNK9 block,KCNQ1 pot,KCNK9 block conf,Kir21 sel,KCNK9 uninduced
COc1ccccc1OCCCOc1ccc([N+](=O)[O-])cc1Cl,0,0,0,0,0,0,0,0,36%
COc1ccc2[nH]c3c(c2c1)CCN1C(=O)C(CC(=O)NCCCN(C)C)C[C@H](C(=O)N2CCCCC2)[C@@]31C (stereo partly drawn),0,-,-,-,-,-,-,-,-
CC(C)Oc1ccc(C(=O)Nc2cc(S(=O)(=O)N3CCOCC3)ccc2N2CCOCC2)cc1,0,-,-,-,-,-,-,-,-
COc1ccccc1CNC(=O)CS(=O)(=O)c1ccc(C)cc1,0,0,0,0,0,0,-,-,-
O=C(COC(=O)Cc1ccccc1)NCc1ccc2c(c1)OCO2,0,-,-,-,-,-,-,-,-
COc1cc(/C=C/C(=O)Nc2cc(S(=O)(=O)N3CCOCC3)ccc2N2CCCC2)cc(OC)c1OC,0,0,0,0,0,0,-,-,-
O=C(c1ccc(Cl)cc1)C1CCCN(Cc2cccn2-c2ccccn2)C1 (stereo not drawn),0,0,0,0,0,0,0,0,0
O=c1ccc2c(o1)/C(=C/C=C(Cl)Cl)CCC2,0,0,0,0,-12,0,42%,0,36%
O=C(CN(c1ccc(F)cc1)S(=O)(=O)c1ccccc1)NC1CCCCCC1,0,0,0,0,0,0,-,-,-
OC(COc1ccc(Cl)cc1)CN1CCN(c2cccc(Cl)c2)CC1 (stereo not drawn),0,0,0,0,0,0,0,0,0
COc1cccc(NC(=O)CN(C)C(=O)c2ccc(-c3ccccc3Cl)o2)c1,0,0,0,0,0,0,-,-,-
CN(C)c1nccc(N(Cc2ccccc2)Cc2ccccc2)c1C#N,0,0,0,0,0,0,0,0,24%
CSc1ccc(Cl)c(C(=O)N2CCN(c3ncccn3)CC2)c1,0,-,-,-,-,-,-,-,-
CSc1ccc(-c2sc(Nc3ccccc3)n[n+]2-c2ccc(F)cc2)cc1,0,0,0,0,0,0,-,-,-
CN1CCN(S(=O)(=O)c2cccc(C(=O)N(Cc3nnc(-c4ccccc4Cl)o3)C3CC3)c2)CC1,0,0,0,0,0,0,-,-,-
COCCOC(=O)C1=C(C)NC(C)=C(C(=O)OCCOC)C1/C=C/c1ccccc1OC,0,0,0,0,0,0,0,0,0
CCN(CC)CCCNc1ccc2ncn3c4ccc(O)cc4c(=O)c1c23,0,-,-,-,-,-,-,-,-
Cc1cccc(OC2(c3ccccc3)OC(=O)c3ccccc32)c1C (stereo not drawn),0,0,0,0,-13.4,0,52.5%,0,42.5%
CC(OC(=O)c1c[nH]c2ccccc12)C(=O)N1CCCC1 (stereo not drawn),0,-,-,-,-,-,-,-,-
CC(C)(C)C(=O)NC(=S)NNC(=O)c1ccncc1,0,0,0,0,0,0,-,-,-
CCCNC(=O)c1onc(CSc2ccc(Cl)cc2)c1C(=O)NCC1CC1,0,0,0,0,0,0,0,0,0
CCOC(=O)C1=C(CC)Nc2ccccc2N=C1NC(=O)CCNC(C)=O,0,0,0,0,0,0,-,-,-
Cc1cc(NC(=O)c2cccc(C)c2[N+](=O)[O-])no1,0,0,0,0,0,0,-,-,-
Cc1ccc(C(=O)c2c(NC(=O)c3ccccc3C)sc(C)c2C)cc1,0,0,0,0,0,0,0,0,0
O=C(Nc1ccccc1)OCCCc1ccccc1,0,0,0,0,0,0,0,0,0
SMILES,KCNK3 block,Kir21 block,KCNQ1 block,hERG rescue,KCNK9 block,KCNQ1 pot,KCNK9 block conf,Kir21 sel,KCNK9 uninduced
COc1cccc(C2CC(=O)N3CN(c4cccc(Cl)c4C)CSC3=C2C#N)c1OC (stereo not drawn),0,0,0,0,0,0,0,0,0
Cc1cc(-c2nn(-c3ccccc3F)cc2CNCCc2cnccn2)c(C)s1,0,0,0,0,0,0,-,-,-
Cc1[nH]c2ccc(F)cc2c1CCN(Cc1cccnc1)C(=S)Nc1cccc(F)c1,0,0,0,0,-9.1,0,42%,0,44%
CC1CCCC(C)N1C(=O)COC(=O)c1nn(C)c(=O)c2ccccc12 (stereo not drawn),0,0,0,0,0,0,-,-,-
CN1C(=O)C2(OCC(CO)([N+](=O)[O-])CO2)c2ccccc21 (stereo not drawn),0,0,0,0,0,0,-,-,-
O=C1c2ccccc2NC(c2ccc(Br)o2)N1O (stereo not drawn),0,-,-,-,-,-,-,-,-
O=C(COc1ccc2c(c1)OCO2)Nc1ccccc1F,0,0,0,0,0,0,-,-,-
COc1cc(S(=O)(=O)NCc2ccncc2)ccc1Br,0,0,0,0,0,0,-,-,-
O=C(CNC(=O)c1ccccc1F)OC(C(=O)Nc1cc(C(F)(F)F)ccc1Cl)c1ccccc1 (stereo not drawn),0,0,0,0,-11,0,0,0,32%
CCOCCCNCc1ccc(OC)cc1,0,0,0,0,0,0,-,-,-
CCOC(=O)c1sc(NC(=O)c2ccc(OC)cc2)nc1C,0,0,0,0,0,0,-,-,-
COc1ccc(NC2CCCN(C(=O)c3cn(C)c4ccccc34)C2)cc1 (stereo not drawn),0,0,0,0,0,0,0,0,0
Cc1sc(NC(=O)c2ccco2)nc1-c1ccccc1,0,0,0,0,0,0,-,-,-
Cc1c(Cl)cccc1NC(=S)NC1CCN(Cc2ccccc2)CC1,0,0,0,0,0,0,-,-,-
Cc1ccc(NC(=O)c2cc(C)n(-c3ccccc3)c2C)cc1,0,0,0,0,0,0,0,0,0
CS(=O)(=O)Nc1ccc(C(=O)Nc2cccc([N+](=O)[O-])c2)cc1,0,0,0,0,0,0,-,-,-
CC1CN(C(=O)COC(=O)CSc2ccc([N+](=O)[O-])cc2)CC(C)O1 (stereo not drawn),0,-,-,-,-,-,-,-,-
O=C(COC(=O)c1ccc(F)c(S(=O)(=O)N2CCOCC2)c1)Nc1ccc2c(c1)OCO2,0,-,-,-,-,-,-,-,-
CCOC(=O)c1cc(-c2ccccc2)sc1NC(=O)C(C)C,0,0,0,0,0,0,-,-,-
CCCC[C@@H]1CCCO[C@@](C(=O)NCc2ccc(C)o2)(C(F)(F)F)C1,0,0,0,0,0,0,0,0,0
Cc1nc(-c2coc3c(CN(C)C)c(O)ccc3c2=O)cs1,0,0,0,0,-8.2,0,0,0,0
